Only some compounds are listed: those with a hit (about 3.4% of all), similar ones and a draw of the others.
MEKK2mut PB1 HTS: MEK5 binding signal on mutant MEKK2 PB1, primary screen, biochemical, multiplex bead flow cytometry, Alexa488-MEK5. Alexa488-MEK5 binding to MEKK2 mutant. percent response, % at 10 µM. 290,000 compounds, 0.35% hits. AID 1530, 2009; in the data active = percent response above about 24%, passing the limit was not always enough
MEKK3 PB1 HTS: modulators of MEKK3-MEK5 PB1 binding, primary screen, biochemical, wildtype MEKK3, multiplex bead flow cytometry, Alexa488-MEK5 | Mitogen-activated protein kinase kinase kinase 3 (Homo sapiens), Q99759 | bead-based flow cytometry, Alexa488-MEK5 binding to MEKK3; actives lie on both sides; 0 = blocked by unlabeled MEK5, 100 = vehicle | binding response (% of control), % at 10 µM | 290,000 compounds, 1.4% hits | AID 1529, 2009;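 active = binding response more than 3 SD above or below the average of its plate-row segment, actives on both sides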;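 note: Alexa488 bead fluorescence after subtracting the streptavidin-only scavenger bead signal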
Target sequence (Q99759 whole entry, looked up): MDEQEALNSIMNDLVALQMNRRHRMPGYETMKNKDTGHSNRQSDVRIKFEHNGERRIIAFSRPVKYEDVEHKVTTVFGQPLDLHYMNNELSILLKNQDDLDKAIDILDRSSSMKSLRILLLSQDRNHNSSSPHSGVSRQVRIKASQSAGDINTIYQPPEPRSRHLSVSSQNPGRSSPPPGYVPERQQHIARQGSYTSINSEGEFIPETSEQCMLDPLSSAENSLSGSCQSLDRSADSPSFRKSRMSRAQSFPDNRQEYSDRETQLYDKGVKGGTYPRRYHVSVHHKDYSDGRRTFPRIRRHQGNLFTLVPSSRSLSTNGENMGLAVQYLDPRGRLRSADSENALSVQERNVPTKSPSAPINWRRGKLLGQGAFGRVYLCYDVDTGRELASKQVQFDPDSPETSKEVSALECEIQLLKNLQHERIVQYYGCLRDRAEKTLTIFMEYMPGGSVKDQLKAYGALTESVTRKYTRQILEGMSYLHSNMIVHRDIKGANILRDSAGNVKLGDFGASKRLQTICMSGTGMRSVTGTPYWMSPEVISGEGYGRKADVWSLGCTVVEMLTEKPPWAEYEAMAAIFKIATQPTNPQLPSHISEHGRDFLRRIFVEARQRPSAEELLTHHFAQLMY
VIM-2 inh: VIM-2 metallo-beta-lactamase inhibitors, primary screen, biochemical, epi-absorbance readout, Pseudomonas aeruginosa enzyme; inhibition, % at 5.6 µM; 290,000 compounds, 0.89% hits; AID 1527, 2009; purified VIM-2, nitrocefin hydrolysis, epi-absorbance fluorescence;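 active = inhibition above the mean of all tested compounds plus 3 SD, cutoff set per screening run, cut at about 7.5% in these data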;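 note: red hydrolysis product quenches plate fluorescence so inhibitors raise well fluorescence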
MEKK2 WT-MEK5: modulators of MEK5 binding to wildtype MEKK2, primary screen, biochemical, multiplex bead flow cytometry, Alexa488-MEK5 | Mitogen-activated protein kinase kinase kinase 2 (Homo sapiens), Q9Y2U5 | Alexa488-MEK5 binding to MEKK2 WT; actives lie on both sides | AID 1531, 2009 | binding response (% of control), % at 10 µM | 290,000 compounds, 1.1% hits; in the data active = binding response below about 67% or above about 130%
IMP-1 inh: IMP-1 metallo-beta-lactamase inhibitors, primary screen, biochemical, epi-absorbance readout, Pseudomonas aeruginosa enzyme; purified IMP-1, nitrocefin hydrolysis, epi-absorbance fluorescence; inhibition, % at 5.6 µM; metallo-beta-lactamase IMP-1 (Pseudomonas aeruginosa); 290,000 compounds, 0.45% hits; AID 1556, 2009;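 active = inhibition above the mean plus 3 SD of all compounds in the same screening run, cut at about 4.5% in these data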
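System: purified IMP-1; amount: IMP-1 0.2 nM before substrate addition; compound: single dose, 5.6 µM; times: 25 °C, 15 min preincubation, 25 min reaction; signal: Epi-absorbance via hydrolysed-nitrocefin quenching of white-plate fluorescence, 480/530 nm, EDTA stop; benchmarks: DMSO with and without IMP-1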
MEKK2wt confirm: modulators of MEK5 binding to wildtype MEKK2, confirmation, biochemical, single concentration, multiplex bead flow cytometry | 5,900 compounds, 2.4% hits | binding response (% of control), % at 10 µM | shares compounds with MEKK3 PB1 HTS | Alexa488-MEK5 binding to MEKK2 WT; actives lie on both sides; in the data active = binding response below about 16% or above about 210%; inactive = in between
MEKK2mut-MEK5: mutant MEKK2 PB1-MEK5 binding signal retest – biochemical, single concentration, multiplex bead flow cytometry, confirmation | shares compounds with MEKK3 PB1 HTS | Alexa488-MEK5 binding to MEKK2 mutant | percent response, % at 10 µM | 5,900 compounds, 2% hits; in the data active = percent response mostly above about 71%, no sharp cut-off; inactive = mostly below about 38%;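 note: higher means compound restores mutant binding toward wildtype level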
MEKK3 confirm: MEKK3 wild-type PB1 binding to MEK5, inhibitors, confirmation, biochemical, bead multiplex flow cytometry, single concentration, wildtype | shares compounds with MEKK3 PB1 HTS | Alexa488-MEK5 binding to MEKK3; hits give low values | binding response (% of control), % at 10 µM | 5,900 compounds, 1.8% hits;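 active = binding response below 72% of control, or above a set upper limit, though filed actives all read lower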;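 note: lower values mean stronger disruption of MEK5 binding to MEKK3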
Large screens that a line does not name were inactive (follow-up assays come after a bar, where shown); [ ] = remark or other dose.

Cc1[nH]c2ccccc2c1C(=O)COC(=O)Cn1c(C(F)(F)F)nc2ccccc21	none
COc1ccc(C2CC(c3ccccc3)=NN2S(=O)(=O)c2ccccc2)cc1 (configuration not stated)	MEKK3 PB1 HTS 20.0[inhibitor] | MEKK2wt confirm inactive | MEKK2mut-MEK5 inactive | MEKK3 confirm inactive
CCn1c(C)nc2cc(C(=O)NNC(=S)Nc3ccc(Cl)cc3)ccc21	MEKK3 PB1 HTS 25[inhibitor], MEKK2 WT-MEK5 19[inhibitor] | MEKK2wt confirm inactive | MEKK2mut-MEK5 inactive | MEKK3 confirm inactive
Cc1cccc(C)c1OCC(=O)N/N=C/c1cccnc1	none
Cn1c(/C=C(\C#N)C(N)=S)ccc1-c1ccc(Br)cc1	MEKK2 WT-MEK5 62.0[inhibitor] | MEKK2wt confirm inactive | MEKK2mut-MEK5 inactive | MEKK3 confirm inactive
Cc1cc(=O)n2[nH]c(C)c(-c3ccccc3)c2n1	none (no result: MEKK2mut PB1 HTS, MEKK3 PB1 HTS, MEKK2 WT-MEK5)
S=C(NCCC(c1ccccc1)c1ccccc1)Nc1cccc(Cl)c1	MEKK2mut PB1 HTS 32.0, MEKK2 WT-MEK5 5.0 | MEKK2wt confirm inactive | MEKK2mut-MEK5 inactive | MEKK3 confirm inactive
Cc1csc(SC(C)C(=O)Nc2ccc3c(c2)OCCO3)n1 (configuration not stated)	none
O=C(Nc1ccc(SC(F)F)cc1)C12CCC(CC1)C2	MEKK3 PB1 HTS 134 | MEKK2wt confirm inactive | MEKK2mut-MEK5 inactive | MEKK3 confirm inactive
CCN(CC)CCCNc1nc(CN2CCOCC2)nc2sc3c(c12)CCC3	none
Cc1cc(N2CCN(c3ccccc3Cl)CC2)n2cc(-c3ccccc3)nc2n1	none
COc1ccc(/C=N/NC(=S)Nc2cc(S(=O)(=O)N3CCOCC3)ccc2N2CCOCC2)cc1O	none
O=C1NC(C(F)(F)F)(C(F)(F)F)N=C2SC=CN12	none
[O-]/C(=C(\C(=S)Nc1ccc(SC(F)F)cc1)[n+]1ccccc1)c1cc(Cl)ccc1Cl	MEKK2 WT-MEK5 58.0[inhibitor] | MEKK2wt confirm inactive | MEKK2mut-MEK5 inactive | MEKK3 confirm inactive
Cc1ccc(C2=NN(S(=O)(=O)c3ccccc3)C(c3ccccc3O)C2)cc1 (configuration not stated)	MEKK2mut PB1 HTS 161.0, MEKK3 PB1 HTS 14.0[inhibitor] (no result: MEKK2 WT-MEK5) | MEKK2wt confirm inactive | MEKK2mut-MEK5 inactive | MEKK3 confirm inactive
Cc1ccc(-n2nnnc2SCC(=O)NC2CCCc3ccccc32)cc1 (configuration not stated)	MEKK3 PB1 HTS 140 | MEKK2wt confirm inactive | MEKK2mut-MEK5 inactive | MEKK3 confirm inactive
O=C(O)CC1C(=O)NCCN1Cc1ccc(F)c(F)c1 (configuration not stated)	none
COc1ccc2ccccc2c1/C=N/NC(=S)Nc1cc(S(=O)(=O)N2CCOCC2)ccc1N1CCOCC1	MEKK3 PB1 HTS 133.0 | MEKK2wt confirm inactive | MEKK2mut-MEK5 inactive | MEKK3 confirm inactive
COC(=O)c1ccc2c(=O)n(CCCCCC(=O)N3CCN(c4ccccc4)CC3)c(=O)[nH]c2c1	MEKK3 PB1 HTS 122 | MEKK2wt confirm inactive | MEKK2mut-MEK5 inactive | MEKK3 confirm inactive
Cc1cc(C)nc(/N=C(\N)Nc2ccc(-c3ccccc3)cc2)n1	none
CS(=O)(=O)N1N=C(c2ccccc2)CC1c1ccc2c(c1)OCO2 (configuration not stated)	MEKK3 PB1 HTS 20.0[inhibitor] (no result: MEKK2mut PB1 HTS, MEKK2 WT-MEK5) | MEKK2wt confirm inactive | MEKK2mut-MEK5 inactive | MEKK3 confirm 68.0
O=C(NCC1CCCO1)C1CCN(S(=O)(=O)c2ccccc2)CC1 (configuration not stated)	none

Bioassay records deposited in PubChem BioAssay by several laboratories.
